Data: the array DNA melting data of Ke et al. (doi:10.1101/2024.01.08.574731)

Key:
[1] = melting temperature; fluorescence melt of hairpins on a sequencing array, two-state fit, raised by 9.35 °C to match UV melts; conditions: sodium 0.088 M
Summary of the method: (§1)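 Bootstrapped two-state fits yielded melting temperature and folding enthalpy for library hairpins. Cy3 fluorescence, with annealed Cy3 and quencher oligos, was imaged on a sequenced MiSeq flow cell in 50 mM Na-HEPES pH 8.0, 25 mM NaCl in 2.5 °C steps up to 60 °C, and normalised to pre-quench Cy3 and to control constructs. Four replicates were combined by inverse variance, and fitted temperatures were raised by 9.35 °C to match UV melts.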

[2] = folding enthalpy; higher = less favourable; fluorescence melt of hairpins on a sequencing array, two-state fit; conditions: sodium 0.088 M
Summary of the method: as §1

Sequence	Tm [1]	folding enthalpy [2]
GCGATACCGAAAGGTCGC (((..(((....))))))	54.3 °C	-29.3 kcal/mol
GCGATACGAAAGTAACGC (((.(((....))).)))	57.9 °C	-41.5 kcal/mol
GCGATAGGAAACTATCAC (.(((((....))))).)	35.9 °C	-18.4 kcal/mol
GCGATAGGAAACTGTCGC ((((.((....)).))))	54.5 °C	-50.7 kcal/mol
GCGATATCGAAAGATCGC (((..(((....))))))	50.1 °C	-30.7 kcal/mol
GCGATATTCGC ((((...))))	51.9 °C	-17.2 kcal/mol
GCGATCCTTCGC ((((....))))	53.7 °C	-24.6 kcal/mol
GCGATCGAAAGATGCGC ((((((....))).)))	53.6 °C	-27.8 kcal/mol
GCGATCTATCGC ((((....))))	55.5 °C	-31 kcal/mol
GCGATCTTTCGC ((((....))))	51.4 °C	-27.5 kcal/mol
GCGATGAAAATCGC (((((....)))))	61.6 °C	-31.7 kcal/mol
GCGATGAATCGC ((((....))))	52.4 °C	-26.2 kcal/mol
GCGATGCGAAAGCAAGGC ((..(((....)))..))	42.3 °C	-17.2 kcal/mol
GCGATGCGAAAGCACTGC ((..(((....)))..))	45.2 °C	-19.1 kcal/mol
GCGATGCGAAAGCATAGC ((.((((....)))).))	66.7 °C	-31.1 kcal/mol
GCGATGCTTCGC ((((....))))	62.3 °C	-20.2 kcal/mol
GCGATGGATCGC ((((....))))	52.8 °C	-22.8 kcal/mol
GCGATGGCGAAAGCCCGC (((..(((....))))))	56.5 °C	-18.4 kcal/mol
GCGATGGGAAACCACCGC (((.(((....))).)))	51.1 °C	-48.5 kcal/mol
GCGATGGGAAACCATTGC ((.((((....)))).))	52.5 °C	-49.3 kcal/mol
GCGATGGGAAACCGTTGC ((.(.((....)).).))	42.7 °C	-28.8 kcal/mol
GCGATTATCGC ((((...))))	49 °C	-20.9 kcal/mol
GCGATTATTCGC ((((....))))	52.4 °C	-25.1 kcal/mol
GCGATTCCGAAAGGACGC (((..(((....))))))	46 °C	-26.3 kcal/mol

Sequence	Tm [1]	folding enthalpy [2]
GCGATTGGAAACAATTGC ((.((((....)))).))	49.7 °C	-35.4 kcal/mol
GCGATTGGTCGC ((((....))))	52.1 °C	-23.4 kcal/mol
GCGATTGTTCGC ((((....))))	51.6 °C	-24.5 kcal/mol
GCGCAAGGAAACCTGCAC (.(((.(....).))).)	29.3 °C	-17 kcal/mol
GCGCAAGGAAACCTGCGC (((((.(....).)))))	62.4 °C	-41.7 kcal/mol
GCGCAAGGAAACTCACGC (((..((....))..)))	28.4 °C	-15 kcal/mol
GCGCAAGGAAACTCGCAC (.((.((....)).)).)	27.2 °C	-13.1 kcal/mol
GCGCAAGGAAACTTACGC (((.(((....))).)))	46 °C	-30.6 kcal/mol
GCGCACCCGAAAGGGCGC (((..(((....))))))	67 °C	-20.5 kcal/mol
GCGCACGAAAGTGCACGC ((((((....)))..)))	61.1 °C	-14.6 kcal/mol
GCGCACGAAAGTGGTCGC ((((((....)))..)))	53.4 °C	-13.8 kcal/mol
GCGCACGGAAACACGCGC ((((..(....)..))))	51.6 °C	-32.9 kcal/mol
GCGCACGGAAACGCACGC (((..((....))..)))	42.2 °C	-31.2 kcal/mol
GCGCACGGAAACGTGTGC ((.((((....)))).))	67.7 °C	-41 kcal/mol
GCGCAGACGAAAGTCCGC (((..(((....))))))	52.4 °C	-25 kcal/mol
GCGCAGCGAAAGCAGAGC ((.(.((....)).).))	54.6 °C	-15.7 kcal/mol
GCGCAGCGAAAGCTAAGC ((..(((....)))..))	58.4 °C	-17.7 kcal/mol
GCGCAGCGAAAGCTACGC (((.(((....))).)))	53.5 °C	-35 kcal/mol
GCGCAGTCGAAAGACCGC (((..(((....))))))	52.8 °C	-26.1 kcal/mol
GCGCATACGAAAGTACGC (((..(((....))))))	44.9 °C	-22.7 kcal/mol
GCGCATCGAAAGATTCGC (((.(((....))).)))	52.2 °C	-38.9 kcal/mol
GCGCATTCGAAAGAACGC (((..(((....))))))	41.4 °C	-18.8 kcal/mol
GCGCCAACGAAAGTTCGC (((..(((....))))))	43.5 °C	-24.3 kcal/mol
GCGCCACGAAAGTGCCGC (((.(((....))).)))	56.3 °C	-26.9 kcal/mol

Sequence	Tm [1]	folding enthalpy [2]
GCGCCCCGAAAGGGTCGC (((.(((....))).)))	68 °C	-45.8 kcal/mol
GCGCCCGAAAGGGGACGC ((((((....)))..)))	62.2 °C	-19.6 kcal/mol
GCGCCCGGAAACGGACGC (((.(((....))).)))	66.1 °C	-47 kcal/mol
GCGCCCGTGCGC ((((....))))	66.5 °C	-10.3 kcal/mol
GCGCCGCGAAAGCACCGC (((..((....))..)))	46.2 °C	-16.7 kcal/mol
GCGCCGCGAAAGCTGAGC ((.(.((....)).).))	57.5 °C	-20 kcal/mol
GCGCCGGGAAACCGACGC (((.(((....))).)))	60.9 °C	-46.8 kcal/mol
GCGCCTCGAAAGAGTCGC (((.(((....))).)))	58.7 °C	-38.3 kcal/mol
GCGCCTGGAAACAAGCGC ((((.((....)).))))	52.8 °C	-41.6 kcal/mol
GCGCGACCGAAAGGTCGC (((..(((....))))))	68.5 °C	-5.08 kcal/mol
GCGCGAGGAAACCCACGC (((.(.(....).).)))	40 °C	-20.3 kcal/mol
GCGCGAGGAAACTCGCAC (.(((((....))))).)	49.4 °C	-11.4 kcal/mol
GCGCGAGGAAACTCGTGC ((.((((....)))).))	62.9 °C	-42.3 kcal/mol
GCGCGCGAAAGCGCTCGC ((((((....)))..)))	59.4 °C	-10.5 kcal/mol
GCGCGCGAAAGCGGACGC ((((((....)))..)))	64.9 °C	-16.5 kcal/mol
GCGCGGCGAAAGCAACGC (((..((....))..)))	60 °C	-15.8 kcal/mol
GCGCGGCGAAAGCCTCGC (((.(((....))).)))	66.7 °C	-26.2 kcal/mol
GCGCGTCGAAAGACACGC (((.(((....))).)))	62.9 °C	-45.5 kcal/mol
GCGCGTGGAAACACGCAC (.(((((....))))).)	54.7 °C	-9.64 kcal/mol
GCGCTAGGAAACCAGCGC (((((.(....).)))))	57.3 °C	-45.4 kcal/mol
GCGCTCGAAAGAGAACGC ((((((....)))..)))	50.4 °C	-30.8 kcal/mol
GCGCTCGAAAGAGCACGC ((((((....)))..)))	60 °C	-16.7 kcal/mol
GCGCTCGAAAGAGTCGC ((((((....))).)))	57.7 °C	-30.6 kcal/mol
GCGCTGCGAAAGCAAGGC ((..(((....)))..))	46.7 °C	-16 kcal/mol

Sequence	Tm [1]	folding enthalpy [2]
GCGCTGCGAAAGCACGGC ((..(((....)))..))	51.5 °C	-15.1 kcal/mol
GCGCTGGGAAACTGGCGC ((((..(....)..))))	57.3 °C	-49.8 kcal/mol
GCGCTTCGAAAGAACCGC (((.(((....))).)))	46.4 °C	-31.7 kcal/mol
GCGCTTGGAAACAAACGC (((.(((....))).)))	48 °C	-34.1 kcal/mol
GCGGAAACCGC ((((...))))	52.9 °C	-23 kcal/mol
GCGGAAACGAAAGTTCGC (((..(((....))))))	48.8 °C	-27.5 kcal/mol
GCGGAAGCGAAAGCTCGC (((..(((....))))))	52.1 °C	-31.5 kcal/mol
GCGGAAGGCCGC ((((....))))	53.1 °C	-21.7 kcal/mol
GCGGAATTCCGC ((((....))))	56.3 °C	-36.5 kcal/mol
GCGGACAACCGC ((((....))))	53.1 °C	-19.5 kcal/mol
GCGGACACCCGC ((((....))))	53.5 °C	-20.9 kcal/mol
GCGGACAGCCGC ((((....))))	53.8 °C	-17.4 kcal/mol
GCGGACCCCGC ((((...))))	54.4 °C	-20.9 kcal/mol
GCGGACCGCCGC ((((....))))	55.8 °C	-19.1 kcal/mol
GCGGACCTCCGC ((((....))))	55.9 °C	-27.4 kcal/mol
GCGGACGAAAGTCCCCGC ((((((....)))..)))	45.8 °C	-12.7 kcal/mol
GCGGACGAAAGTCGGCGC ((((((....)))..)))	68 °C	-26.7 kcal/mol
GCGGACGAAAGTCGTCGC ((((((....)))..)))	52.6 °C	-22.8 kcal/mol
GCGGACGAAAGTCTACGC ((((((....)))..)))	52.2 °C	-28.8 kcal/mol
GCGGACGGAAACACCCGC ((((..(....)..))))	41.9 °C	-26.9 kcal/mol
GCGGACGGAAACGCCCGC ((((.((....)).))))	67.8 °C	-36.7 kcal/mol
GCGGACGGAAACGTCCAC (.(((((....))))).)	51.1 °C	-12.2 kcal/mol
